Assay results: ChEMBL document CHEMBL3817772, “Design, Synthesis, and Biological Evaluations of Hydroxypyridonecarboxylic Acids as Inhibitors of HIV Reverse Transcriptase Associated RNase H” (J Med Chem, 2016)
pEC50, pIC50: −log10 of the molar value.

Legend:
[1] = Inhibition of HIV-1 RT-RNase H activity expressed in Escherichia coli JM109 using internal cleavage measuring HTS-1 as substrate by fluorescence-based assay; parameters: species or system Human immunodeficiency virus 1
Outline: (§1)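 RT RNase H cleavage of fluorescein/Dabcyl-labelled RNA/DNA duplexes, with substrate in excess over RT. HTS-1 probes internal cleavage, HTS-2 DNA 3'-end-directed cleavage, and HTS-3 (fluorescein RNA annealed to Dabcyl DNA) RNA 5'-end-directed cleavage.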

[2] = Inhibition of HIV-1 RT-RNase H activity expressed in Escherichia coli JM109 using DNA 3'-end directed cleavage measuring HTS-2 as substrate by fluorescence-based assay; parameters: species or system Human immunodeficiency virus 1; outline: as §1
[3] = Inhibition of HIV-1 RT-RNase H activity expressed in Escherichia coli JM109 using RNA 5'-end directed cleavage measuring HTS-3 as substrate by fluorescence-based assay; parameters: species or system Human immunodeficiency virus 1; outline: as §1
[4] = Inhibition of HIV-1 RT-RNase H domain fragment expressed in Escherichia coli by fluorescence-based assay; parameters: species or system Human immunodeficiency virus 1
[5] = target: Human immunodeficiency virus type 1 reverse transcriptase (Human immunodeficiency virus 1, UniProt Q72547); test: Inhibition of HIV-1 RT RNA-dependent DNA polymerase activity expressed in Escherichia coli JM109 using [3H]TTP/ poly(rA)-oligo(dT)16 as substrate incubated for 20 mins by liquid scintillation spectrometric analysis
Outline: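 RNA-dependent DNA polymerase reaction in 50 mM Tris-HCl pH 7.4 (37°C), 60 mM KCl, 5 mM MgCl2, with 10 µM [3H]-TTP and 40 nM poly(rA)-oligo(dT)16. Started with 10 nM RT, 20 min at 37°C. Quenched in ice-cold 10% TCA plus 20 mM sodium pyrophosphate, glass-fiber filtered, washed with TCA and ethanol. Incorporation counted by liquid scintillation.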

[6] = target: Human immunodeficiency virus type 1 integrase (Human immunodeficiency virus 1, UniProt Q7ZJM1, C280S/F185K); test: Inhibition of full-length HIV-1 integrase F185K/C280S double mutant strand transfer activity expressed in Escherichia coli BL21(DE3) using oligo DNA as substrate preincubated for 10 mins followed by substrate addition incubated for 30 mins by plate reader analysis
[7] = tested on: Human immunodeficiency virus 1; test: Inhibition of HIV-1 RT-RNase H domain expressed in Escherichia coli JM109 at 30 uM using HTS-1 as substrate preincubated for 10 mins followed by substrate/MgCl2 addition incubated for 10 mins by fluorescence-based assay
Outline: (§2)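 Order-of-addition RNase H assay, HIV-1 RT in this format. Final conditions: 100 nM RT, 250 nM HTS-1 RNA/DNA duplex, 6 mM MgCl2, 30 µM inhibitor, 1% DMSO. RT is pre-incubated 10 min at 37 °C with the specified components. Missing components are then added and the reaction runs 10 min at 37 °C. Fluorescence signal is corrected against a DMSO-only control. Mean ± SD of two independent experiments.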

[8] = tested on: Human immunodeficiency virus 1; test: Inhibition of HIV-1 RT-RNase H domain expressed in Escherichia coli JM109 at 30 uM using HTS-1 as substrate preincubated with compound and MgCl2 for 10 mins followed by substrate addition incubated for 10 mins by fluorescence-based assay; outline: as §2
[9] = tested on: Human immunodeficiency virus 1; test: Inhibition of HIV-1 RT-RNase H domain expressed in Escherichia coli JM109 at 30 uM using HTS-1 as substrate preincubated with compound/substrate for 10 mins followed by MgCl2 addition incubated for 10 mins by fluorescence-based assay; outline: as §2
[10] = tested on: Human immunodeficiency virus 1; test: Inhibition of HIV-1 RT-RNase H domain expressed in Escherichia coli JM109 at 30 uM using HTS-1 as substrate preincubated with substrate for 10 mins followed by compound/MgCl2 addition incubated for 10 mins by fluorescence-based assay; outline: as §2
[11] = tested on: Human immunodeficiency virus 1; test: Inhibition of HIV-1 RT-RNase H domain expressed in Escherichia coli JM109 at 30 uM using HTS-1 as substrate preincubated for 10 mins followed by substrate/MgCl2 addition incubated for 2 mins by fluorescence-based assay
Outline: (§3)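 Excess-RT order-of-addition RNase H assay. RT is pre-incubated 10 min at 37 °C with inhibitor or with substrate. Remaining components are added and the reaction runs 2 min at 37 °C. Fluorescence is DMSO-control corrected. Mean ± SD of two independent experiments.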

[12] = tested on: Human immunodeficiency virus 1; test: Inhibition of HIV-1 RT-RNase H domain expressed in Escherichia coli JM109 at 30 uM using HTS-1 as substrate preincubated with substrate for 10 mins followed by compound/MgCl2 addition incubated for 2 mins by fluorescence-based assay; outline: as §3
[13] = tested on: Human immunodeficiency virus 1; test: Antiviral activity against HIV-1 infected in human HeLa P4/R5 cells assessed as inhibition of virus replication pretreated for 16 hrs followed by infection measured after 48 hrs by fluorescence-based beta-galactosidase detection assay; assay type: functional, organism-based
Outline: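 P4R5 indicator cells (CD4, CXCR4, CCR5; HIV LTR-driven β-galactosidase reporter) seeded at 5×10^3 per well in DMEM/10% FBS with puromycin 0.5 µg/ml. Drug exposure 16 h, then HIV infection and a further 48 h. Infection read by fluorescence-based β-galactosidase detection. Triplicate data points; EC50 taken from dose-response.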

[14] = Cytotoxicity against human HeLa P4/R5 cells up to 25 uM; assay type: cell-based

Sequence of Human immunodeficiency virus type 1 integrase (Q7ZJM1 entry or part of it C280S/F185K): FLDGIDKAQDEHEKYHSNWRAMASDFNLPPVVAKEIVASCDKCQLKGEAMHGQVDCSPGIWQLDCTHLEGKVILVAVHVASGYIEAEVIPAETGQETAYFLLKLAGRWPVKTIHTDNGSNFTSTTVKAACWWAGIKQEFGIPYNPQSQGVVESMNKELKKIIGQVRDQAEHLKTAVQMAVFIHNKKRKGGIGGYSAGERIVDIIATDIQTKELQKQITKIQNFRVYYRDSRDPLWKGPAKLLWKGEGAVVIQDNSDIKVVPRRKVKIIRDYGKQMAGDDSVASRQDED

Row | SMILES | pIC50 [1] | pIC50 [2] | pIC50 [3] | pIC50 [4] | pIC50 [5] | pIC50 [6] | inhibition [7] | inhibition [8] | inhibition [9] | inhibition [10] | inhibition [11] | inhibition [12] | inhibition [13] | pEC50 ([13]; Human immunodeficiency virus 1, P4/R5) | CC50 [14]
1 | O=C(O)c1cn(Cc2ccncc2)cc(O)c1=O | < 4.60 | < 4.60 | < 4.60 | < 4.60 | < 4.60 | < 4.00 |  |  |  |  |  |  |  |  | 
2 | O=C(O)c1cn(Cc2ccc(Cl)cc2)cc(O)c1=O |  | < 4.60 | < 4.60 |  | < 4.60 |  |  |  |  |  |  |  |  |  | 
3 | O=C(O)c1cn(Cc2ccc(Cl)cc2Cl)cc(O)c1=O | 4.92 | < 4.60 | < 4.60 | 5.38 | < 4.60 | 4.60 |  |  |  |  |  |  |  |  | 
4 | O=C(O)c1cn(Cc2ccc(-c3cnc4ccccc4c3)cc2)cc(O)c1=O | 6.05 |  |  |  |  |  | 95% | 68% | 66% | 50% | 91% | 74% |  |  | 
5 | NCc1ccc(-c2ccc(Cn3cc(O)c(=O)c(C(=O)O)c3)cc2)cc1 |  | 5.36 | 5.41 | 5.36 | 5.49 | 5.11 |  |  |  |  |  |  |  |  | 
6 | O=C(O)c1cn(Cc2ccccc2-c2ccccc2)cc(O)c1=O | 5.11 | 4.60 | < 4.60 | 5.29 | < 4.60 | 4.77 |  |  |  |  |  |  |  |  | 
7 | O=C(O)c1cn(Cc2ccc(F)c(Cl)c2)cc(O)c1=O | 4.74 | < 4.60 | < 4.60 | 5.01 | < 4.60 | 4.35 |  |  |  |  |  |  |  |  | 
8 | CS(=O)(=O)c1ccc(Cn2cc(O)c(=O)c(C(=O)O)c2)cc1 | < 4.60 | < 4.60 | < 4.60 | 4.60 | < 4.60 | < 4.00 |  |  |  |  |  |  |  |  | 
9 | O=C(O)c1cn(CC2(c3ccccc3)CCCC2)cc(O)c1=O | 5.82 | 5.29 | 5.31 | 5.09 | 5.74 | 4.85 | 75% | 84% | 38% | 18% | 42% | 15% |  |  | 
10 | O=C(O)c1cn(Cc2ccccc2)cc(O)c1=O | < 4.60 | < 4.60 | < 4.60 | 4.96 | < 4.60 | 4.46 |  |  |  |  |  |  |  |  | 
11 | NC(=O)c1cn(Cc2ccc(F)cc2)cc(O)c1=O | 4.92 | < 4.60 | < 4.60 | 5.17 | < 4.60 | 4.49 |  |  |  |  |  |  |  |  | 
12 | O=C(O)c1cn(Cc2ccc(F)cc2)cc(O)c1=O | 4.77 | < 4.60 | < 4.60 | 5.11 | < 4.60 | 4.46 |  |  |  |  |  |  |  |  | 
13 | NS(=O)(=O)c1ccc(-c2ccc(Cn3cc(O)c(=O)c(C(=O)O)c3)cc2)cc1 | 6.19 | 5.82 | 6.00 | 5.89 | 5.92 | < 4.00 | 97% | 79% | 68% | 14% | 92% | 80% |  |  | 
14 | O=C(O)c1c[nH]cc(O)c1=O | < 4.60 | < 4.60 | < 4.60 | 4.66 | < 4.60 | < 4.00 |  |  |  |  |  |  |  |  | 
15 | Cc1cc(Cn2cc(O)c(=O)c(C(=O)O)c2)ccc1F | 4.77 | < 4.60 | < 4.60 | 5.01 | < 4.60 | < 4.00 |  |  |  |  |  |  |  |  | 
16 | O=C(O)c1cn(Cc2cccc(C(F)(F)F)c2)cc(O)c1=O |  | < 4.60 | < 4.60 |  | < 4.60 |  |  |  |  |  |  |  |  |  | 
17 | O=C(O)c1cn(-c2ccccc2)cc(O)c1=O | < 4.60 | < 4.60 | < 4.60 | < 4.60 | < 4.60 | 4.43 |  |  |  |  |  |  |  |  | 
18 | COc1ccc(Cn2cc(O)c(=O)c(C(=O)O)c2)cc1 |  |  |  |  | < 4.60 |  | 69% | 52% | 27% | 21% | 70% | 58% |  |  | 
19 | O=C(O)c1cn(Cc2ccc(-c3cccnc3)cc2)cc(O)c1=O |  |  |  |  | < 4.60 |  |  |  |  |  |  |  |  |  | 
20 | CCOC(=O)c1cn(Cc2ccc(F)cc2)cc(O)c1=O | < 4.60 | < 4.60 | < 4.60 | < 4.60 | < 4.60 | < 4.00 |  |  |  |  |  |  |  |  | 
21 | O=C(O)c1cn(Cc2ccc(F)cc2F)cc(O)c1=O | 4.89 | < 4.60 | < 4.60 | 5.17 | < 4.60 | < 4.00 |  |  |  |  |  |  |  |  | 
22 | O=C(O)c1cn(Cc2ccc(Cl)c(Cl)c2)cc(O)c1=O | 4.85 | < 4.60 | < 4.60 | 5.33 | < 4.60 | 4.44 |  |  |  |  |  |  |  |  | 
23 | O=C(O)c1cn(Cc2ccc(-c3ccccc3)cc2)cc(O)c1=O | 5.60 | 5.55 | 5.54 | 5.74 | 5.66 | 4.66 | 68% | 36% | 37% | 21% | 78% | 59% |  |  | 
24 | O=C(O)c1cn(Cc2ccc(Br)cc2)cc(O)c1=O | < 4.60 | < 4.60 | < 4.60 | < 4.60 | < 4.60 | < 4.00 |  |  |  |  |  |  |  |  | 
25 | CC(c1cccc2ccccc12)n1cc(O)c(=O)c(C(=O)O)c1 (centres undefined) | 5.15 | < 4.60 | 4.89 | 5.43 | 4.72 | 5.65 |  |  |  |  |  |  |  |  | 
26 | O=C(O)c1ccc(Cn2cc(O)c(=O)c(C(=O)O)c2)cc1 | < 4.60 | < 4.60 | < 4.60 | 4.85 | < 4.60 | < 4.00 |  |  |  |  |  |  |  |  | 
27 | CC(c1ccc(F)cc1)n1cc(O)c(=O)c(C(=O)O)c1 (centres undefined) | 4.80 | < 4.60 | < 4.60 | 5.28 | < 4.60 | 4.47 |  |  |  |  |  |  |  |  | 
28 | O=C(O)c1cn(Cc2cccc3ccccc23)cc(O)c1=O |  |  |  |  |  |  | 58% | 51% | 35% | 28% | 82% | 61% | Dose-dependent effect | 5.00 | > 25 µM
